Laboratory results as given in ChEMBL document CHEMBL1671627, “Increasing trends in antimicrobial resistance among clinically important anaerobes and Bacteroides fragilis isolates causing nosocomial infections: emerging resistance to carbapenems” (2008).
Converted amounts (≈) assume the structure as drawn.

Tests used:
[1] = test system: Veillonella parvula; assay: Antibacterial activity against Veillonella parvula by CLSI agar dilution method; assay type: functional
[2] = test system: Peptostreptococcus anaerobius; assay: Antibacterial activity against beta-lactamase producing Peptostreptococcus anaerobius assessed as resistant isolates by CLSI agar dilution method in presence of Tazobactam; assay type: functional
Summary of the method: (§1)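 207 nonduplicate anaerobic blood isolates from patients with bloodstream infections at NTUH, collected January–December 2006. MICs were determined by agar dilution following CLSI guidelines. Inocula were applied with a Steers replicator onto supplemented Brucella blood agar and incubated 48 h at 35°C in an anaerobic chamber. MIC was the lowest concentration inhibiting growth. B. fragilis ATCC 25285, B. thetaiotaomicron ATCC 29741 and E. lentum ATCC 43055 served as controls in each run.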

[3] = test system: Fusobacterium mortiferum; assay: Antibacterial activity against Fusobacterium mortiferum assessed as resistant isolates by CLSI agar dilution method in presence of Tazobactam; assay type: functional; summary of the method: as §1
[4] = test system: Bacteroides thetaiotaomicron; assay: Antibacterial activity against beta-lactamase producing Bacteroides thetaiotaomicron by CLSI agar dilution method in presence of Tazobactam; assay type: functional
Summary of the method: (§2)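 Agar dilution per CLSI guidelines on nonduplicate anaerobic bloodstream isolates collected at NTUH, January to December 2006. Isolates were spotted by Steers replicator onto supplemented Brucella blood agar and incubated anaerobically for 48 h at 35°C. MIC was the lowest drug concentration that inhibited growth. B. fragilis ATCC 25285, B. thetaiotaomicron ATCC 29741 and E. lentum ATCC 43055 were run as QC in each run.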

[5] = test system: Peptostreptococcus anaerobius; assay: Antibacterial activity against beta-lactamase producing Peptostreptococcus anaerobius assessed as resistant isolates by CLSI agar dilution method; assay type: functional
[6] = test system: Prevotella intermedia; assay: Antibacterial activity against Prevotella intermedia by CLSI agar dilution method; assay type: functional
[7] = test system: Peptoniphilus asaccharolyticus; assay: Antibacterial activity against beta-lactamase producing Peptoniphilus asaccharolyticus assessed as susceptible isolates by CLSI agar dilution method; assay type: functional
[8] = test system: Peptostreptococcus anaerobius; assay: Antibacterial activity against beta-lactamase producing Peptostreptococcus anaerobius by CLSI agar dilution method; assay type: functional
[9] = test system: Parvimonas micra; assay: Antibacterial activity against beta-lactamase producing Micromonas micros assessed as resistant isolates by CLSI agar dilution method in presence of Tazobactam; assay type: functional; summary of the method: as §1
[10] = test system: Fusobacterium necrophorum; assay: Antibacterial activity against Fusobacterium necrophorum assessed as susceptible isolates by CLSI agar dilution method; assay type: functional
[11] = test system: Prevotella buccae; assay: Antibacterial activity against Prevotella buccae assessed as susceptible isolates by CLSI agar dilution method in presence of Tazobactam; assay type: functional, Segatella buccae; summary of the method: as §2
[12] = test system: Finegoldia magna; assay: Antibacterial activity against beta-lactamase producing Finegoldia magna assessed as resistant isolates by CLSI agar dilution method in presence of Tazobactam; assay type: functional; summary of the method: as §1
[13] = test system: Parvimonas micra; assay: Antibacterial activity against beta-lactamase producing Micromonas micros assessed as susceptible isolates by CLSI agar dilution method; assay type: functional
[14] = test system: Clostridium septicum; assay: Antibacterial activity against beta-lactamase producing Clostridium septicum assessed as susceptible isolates by CLSI agar dilution method in presence of Tazobactam; assay type: functional
Summary of the method: (§3)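 CLSI agar dilution MICs for anaerobic blood isolates (nonduplicate) collected from bloodstream-infection patients at a Taiwanese tertiary hospital, January–December 2006. Isolates were spotted by Steers replicator onto supplemented Brucella blood agar and incubated anaerobically for 48 h at 35°C. MIC was the lowest drug concentration inhibiting growth. Each run included B. fragilis ATCC 25285, B. thetaiotaomicron ATCC 29741 and E. lentum ATCC 43055 as quality-control strains.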

[15] = test system: Clostridium perfringens; assay: microbe, parasite or virus in culture; assay type: functional
[16] = test system: Prevotella bivia; assay: Antibacterial activity against Prevotella bivia assessed as susceptible isolates by CLSI agar dilution method; assay type: functional
[17] = test system: Prevotella intermedia; assay: Antibacterial activity against Prevotella intermedia assessed as susceptible isolates by CLSI agar dilution method in presence of Tazobactam; assay type: functional; summary of the method: as §2
[18] = test system: Prevotella intermedia; assay: Antibacterial activity against Prevotella intermedia by CLSI agar dilution method in presence of Tazobactam; assay type: functional; summary of the method: as §2
[19] = test system: Prevotella buccae; assay: Antibacterial activity against Prevotella buccae by CLSI agar dilution method in presence of Tazobactam; assay type: functional; conditions: Segatella buccae; summary of the method: as §2
[20] = test system: Prevotella melaninogenica; assay: Antibacterial activity against Prevotella melaninogenica assessed as susceptible isolates by CLSI agar dilution method in presence of Tazobactam; assay type: functional; summary of the method: as §2
[21] = test system: Fusobacterium varium; assay: Antibacterial activity against Fusobacterium varium by CLSI agar dilution method in presence of Tazobactam; assay type: functional; summary of the method: as §2
[22] = test system: Bacteroides caccae; assay: Antibacterial activity against beta-lactamase producing Bacteroides caccae assessed as susceptible isolates by CLSI agar dilution method in presence of Tazobactam; assay type: functional; summary of the method: as §2
[23] = test system: Clostridium tertium; assay: Antibacterial activity against beta-lactamase producing Clostridium tertium assessed as resistant isolates by CLSI agar dilution method in presence of Tazobactam; assay type: functional; summary of the method: as §1
[24] = test system: Phocaeicola vulgatus; assay: Antibacterial activity against beta-lactamase producing Bacteroides vulgatus by CLSI agar dilution method in presence of Tazobactam; assay type: functional; summary of the method: as §3
[25] = test system: Bacteroides caccae; assay: Antibacterial activity against beta-lactamase producing Bacteroides caccae assessed as susceptible isolates by CLSI agar dilution method; assay type: functional
[26] = test system: Fusobacterium nucleatum; assay: Antibacterial activity against Fusobacterium nucleatum assessed as susceptible isolates by CLSI agar dilution method in presence of Tazobactam; assay type: functional; summary of the method: as §2
[27] = test system: Prevotella melaninogenica; assay: Antibacterial activity against Prevotella melaninogenica assessed as resistant isolates by CLSI agar dilution method; assay type: functional
[28] = test system: Prevotella melaninogenica; assay: Antibacterial activity against Prevotella melaninogenica by CLSI agar dilution method in presence of Tazobactam; assay type: functional; summary of the method: as §2
[29] = test system: Parvimonas micra; assay: Antibacterial activity against beta-lactamase producing Micromonas micros assessed as susceptible isolates by CLSI agar dilution method in presence of Tazobactam; assay type: functional; summary of the method: as §3
[30] = test system: Fusobacterium nucleatum; assay: Antibacterial activity against Fusobacterium nucleatum by CLSI agar dilution method; assay type: functional
[31] = test system: Phocaeicola vulgatus; assay: Antibacterial activity against beta-lactamase producing Bacteroides vulgatus assessed as resistant isolates by CLSI agar dilution method; assay type: functional
[32] = test system: Peptoniphilus asaccharolyticus; assay: Antibacterial activity against beta-lactamase producing Peptoniphilus asaccharolyticus assessed as resistant isolates by CLSI agar dilution method in presence of clavulanate; assay type: functional; summary of the method: as §1
[33] = test system: Bacteroides fragilis; assay: Antibacterial activity against Bacteroides fragilis assessed as resistant isolates by CLSI agar dilution method in presence of clavulanate; assay type: functional; summary of the method: as §1
[34] = test system: Peptoniphilus asaccharolyticus; assay: Antibacterial activity against beta-lactamase producing Peptoniphilus asaccharolyticus by CLSI agar dilution method in presence of clavulanate; assay type: functional; summary of the method: as §3
[35] = test system: Prevotella bivia; assay: Antibacterial activity against Prevotella bivia by CLSI agar dilution method in presence of clavulanate; assay type: functional; summary of the method: as §2
[36] = test system: Fusobacterium necrophorum; assay: Antibacterial activity against Fusobacterium necrophorum assessed as susceptible isolates by CLSI agar dilution method in presence of clavulanate; assay type: functional; summary of the method: as §2
[37] = test system: Parvimonas micra; assay: Antibacterial activity against beta-lactamase producing Micromonas micros assessed as resistant isolates by CLSI agar dilution method in presence of clavulanate; assay type: functional; summary of the method: as §1
[38] = test system: Clostridium tertium; assay: Antibacterial activity against beta-lactamase producing Clostridium tertium assessed as susceptible isolates by CLSI agar dilution method in presence of clavulanate; assay type: functional; summary of the method: as §3

Compound `CCN1CCN(C(=O)N[C@@H](C(=O)N[C@@H]2C(=O)N3[C@@H]2SC(C)(C)[C@@H]3C(=O)O)c2ccccc2)C(=O)C1=O` [PIPERACILLIN] has an MIC [1] of 1 mg/L (≈ 1.93 µM), an Activity [2] of 0% and an Activity [3] of 0%. It also gave an MIC50 [4] of 8 mg/L, an MIC90 [4] of 32 mg/L and an Activity [5] of 3%. The MIC50 [6] was 16 mg/L (≈ 30.9 µM), the MIC90 [6] was 128 mg/L (≈ 247 µM) and the Activity [7] was 97%. For the same compound, the MIC50 [8] was 0.12 mg/L (≈ 0.232 µM), the MIC90 [8] was 8 mg/L (≈ 15.5 µM) and the Activity [9] was 0%. It also gave an Activity [10] of 90%, an Activity [11] of 100% and an Activity [12] of 0%. The Activity [13] was 97%, the Activity [14] was 100% and the MIC50 [15] was 0.5 mg/L (≈ 0.966 µM). The MIC90 [15] was 2 mg/L (≈ 3.86 µM), the Activity [16] was 71% and the Activity [17] was 100%. For the same compound, the MIC [18] was 0.03 mg/L, the MIC50 [18] was 0.03 mg/L and the MIC90 [18] was 1 mg/L. The MIC [19] was 0.03 mg/L, the MIC50 [19] was 0.03 mg/L and the MIC90 [19] was 1 mg/L. The Activity [20] was 100%, the MIC50 [21] was 0.5 mg/L and the MIC90 [21] was 2 mg/L. The Activity [22] was 96%, the Activity [23] was 0% and the MIC50 [24] was 8 mg/L. For the same compound, the MIC90 [24] was 16 mg/L, the Activity [25] was 35% and the Activity [26] was 100%. For the same compound, the Activity [27] was 22%, the MIC [28] was 0.03 mg/L and the MIC50 [28] was 0.03 mg/L. The MIC90 [28] was 1 mg/L, the Activity [29] was 97% and the MIC50 [30] was 2 mg/L (≈ 3.86 µM). The MIC90 [30] was 8 mg/L (≈ 15.5 µM) and the Activity [31] was 65%.
Work on `CC1(C)S[C@@H]2[C@H](NC(=O)[C@H](N)c3ccc(O)cc3)C(=O)N2[C@H]1C(=O)O` [AMOXICILLIN] yielded an Activity [32] of 3%, an Activity [33] of 23% and an MIC50 [34] of 0.25 mg/L. It also gave an MIC90 [34] of 2 mg/L, an MIC50 [35] of 4 mg/L and an MIC90 [35] of 16 mg/L. The Activity [36] was 89%, the Activity [37] was 3% and the Activity [38] was 96%.
